# Reference: ChEMBL document CHEMBL2177098, “Synthesis and evaluation of novel ¹⁸F labeled 2-pyridinylbenzoxazole and 2-pyridinylbenzothiazole derivatives as ligands for positron emission tomography (PET) imaging of β-amyloid plaques” (J Med Chem, 2012)
# Calls of active or inactive are those of the source. No cut-off for these calls is given here.
# Legend:
# Mus musculus [1] = species: Mus musculus; assay: Binding affinity to amyloid beta plaques in transgenic C57BL6 mouse cortex expressing APP Swedish mutant/PSEN1 at 370 KBq/100 ul after 1 hr by thioflavinS-staining method; settings: tested as the 18F-labelled form
# How it was run: (§1)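 Paraffin brain sections from 12-month-old Tg mice (C57BL6, APPswe/PSEN1) and age-matched controls, deparaffinized through xylene and graded ethanol, then PBS (0.2 M, pH 7.4) 30 min. Incubated with 18F tracer (370 KBq per 100 μL) 1 h at room temperature, washed in 40% EtOH, rinsed in water, then phosphor plate exposure 2 h. The same sections were afterwards stained with 0.125% thioflavin S in 10% EtOH for 3 min and washed in 40% EtOH.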
# [2] = molecular target: Amyloid-beta precursor protein (Homo sapiens) (UniProt P05067); assay: Binding affinity to amyloid beta plaques in Alzheimer patient brain at 370 KBq/100 ul after 1 hr by autoradiographic analysis; settings: tested as the 18F-labelled form
# Mus musculus [3] = species: Mus musculus; assay: Binding affinity to amyloid beta plaques in transgenic C57BL6 mouse cortex expressing APP Swedish mutant/PSEN1 at 370 KBq/100 ul after 1 hr by autoradiographic analysis; settings: tested as the 18F-labelled form; how it was run: as §1
# Mus musculus [4] = species: Mus musculus; assay: Binding affinity to amyloid beta plaques in transgenic C57BL6 mouse hippocampus expressing APP Swedish mutant/PSEN1 at 370 KBq/100 ul after 1 hr by thioflavinS-staining method; assay type: tissue-based; settings: tested as the 18F-labelled form; how it was run: as §1
# [5] = Displacement of [125I]-IMPY from amyloid beta (1 to 42) fibrils after 2 hrs by gamma-counting analysis
# How it was run: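 Competition binding with aggregated Aβ1-42 fibrils and [125I]IMPY (60000−100000 cpm/100 μL) in 0.05% BSA (1 mL total); inhibitors 10⁻⁴−10^−8.5 M in ethanol. Incubated 37 °C for 2 h, then GF/B vacuum filtration with PBS (0.02 M, pH 7.4) washes and γ counting. Three repeats; IC50 converted to Ki by Cheng−Prusoff.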
# Mus musculus [6] = species: Mus musculus; assay: Binding affinity to amyloid beta plaques in transgenic C57BL6 mouse hippocampus expressing APP Swedish mutant/PSEN1 at 370 KBq/100 ul after 1 hr by autoradiographic analysis; assay type: tissue-based; settings: tested as the 18F-labelled form; how it was run: as §1
# Chain of Amyloid-beta precursor protein (Homo sapiens) (P05067 whole entry): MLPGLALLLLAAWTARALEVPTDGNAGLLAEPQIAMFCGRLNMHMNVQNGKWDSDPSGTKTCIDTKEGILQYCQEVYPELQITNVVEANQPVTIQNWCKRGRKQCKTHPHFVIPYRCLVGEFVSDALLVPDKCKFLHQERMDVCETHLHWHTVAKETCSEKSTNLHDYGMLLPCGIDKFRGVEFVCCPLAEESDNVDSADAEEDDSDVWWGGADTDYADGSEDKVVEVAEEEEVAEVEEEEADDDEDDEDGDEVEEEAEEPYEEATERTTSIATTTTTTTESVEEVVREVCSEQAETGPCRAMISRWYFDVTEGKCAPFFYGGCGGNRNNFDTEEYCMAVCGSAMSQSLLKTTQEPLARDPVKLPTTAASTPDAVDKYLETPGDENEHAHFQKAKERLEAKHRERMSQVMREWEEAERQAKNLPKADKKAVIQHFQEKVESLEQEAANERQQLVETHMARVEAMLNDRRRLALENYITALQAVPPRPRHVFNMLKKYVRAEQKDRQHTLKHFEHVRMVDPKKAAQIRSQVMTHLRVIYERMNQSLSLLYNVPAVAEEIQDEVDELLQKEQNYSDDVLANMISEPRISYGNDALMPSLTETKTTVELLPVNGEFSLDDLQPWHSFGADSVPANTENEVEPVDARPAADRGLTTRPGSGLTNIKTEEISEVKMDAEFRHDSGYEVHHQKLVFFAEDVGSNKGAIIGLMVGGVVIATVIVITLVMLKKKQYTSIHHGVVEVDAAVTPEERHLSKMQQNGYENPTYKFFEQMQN
smiles,measurement,setting,value
CNc1ccc(-c2nc3cc(OCCOCCOCCF)ccc3o2)cn1,Activity,Mus musculus [1],Active
same,Activity,[2],Active
same,Activity,Mus musculus [3],Active
same,Activity,Mus musculus [4],Active
same,Ki,[5],76.9 nM
same,Activity,Mus musculus [6],Active
